High-throughput results: PubChem, several laboratories
Neddyl block: inhibitors of cullin neddylation, primary screen, biochemical, TR-FRET, uHTS, NAE and Ubc12; inhibition, % at 25 µM; 360,000 tested, 0.58% active; in the data active means inhibition above about 36%
Target sequence (P61081 whole entry, looked up): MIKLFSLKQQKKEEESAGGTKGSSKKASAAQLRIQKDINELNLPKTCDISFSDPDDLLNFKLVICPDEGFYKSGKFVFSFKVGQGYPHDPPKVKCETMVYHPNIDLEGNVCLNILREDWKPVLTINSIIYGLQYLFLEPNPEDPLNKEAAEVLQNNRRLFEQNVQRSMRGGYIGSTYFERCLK
Target sequence (Q13564 whole entry, looked up): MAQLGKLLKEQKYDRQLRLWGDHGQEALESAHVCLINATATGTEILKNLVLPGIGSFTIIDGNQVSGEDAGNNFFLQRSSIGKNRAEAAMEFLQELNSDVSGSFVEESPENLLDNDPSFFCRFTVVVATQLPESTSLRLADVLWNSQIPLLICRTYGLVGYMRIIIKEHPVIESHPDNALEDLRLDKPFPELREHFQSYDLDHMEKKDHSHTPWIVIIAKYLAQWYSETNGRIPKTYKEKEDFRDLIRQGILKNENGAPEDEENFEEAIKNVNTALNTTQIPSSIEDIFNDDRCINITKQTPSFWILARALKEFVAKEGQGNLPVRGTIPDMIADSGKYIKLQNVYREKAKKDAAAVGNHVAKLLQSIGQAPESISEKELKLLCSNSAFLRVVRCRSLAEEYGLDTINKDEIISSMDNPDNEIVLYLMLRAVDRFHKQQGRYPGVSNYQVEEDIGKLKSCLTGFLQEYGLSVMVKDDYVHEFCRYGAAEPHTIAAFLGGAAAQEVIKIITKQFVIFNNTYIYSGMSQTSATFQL
SR-BI DiI-HDL act: activators of SR-BI mediated DiI-HDL uptake, primary screen, ldlA[mSR-BI] CHO cells, DiI fluorescence; 3 h; 100 = double the neutral-control signal; activation, % at 12.5 µM; 320,000 tested, 0.096% active;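 active means mean replicate activation of at least 60% and every replicate at or above 60%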;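 further: 0% = median plate neutral-control signal and 100% = twice that signal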
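Test system: SR-BI-overexpressing, LDLR-lacking CHO cells; Also added: labelled HDL, 10 µg/mL; Measured by: bottom-read cell fluorescence after medium removal, ex 550/em 595 nm; Timing: 3 h uptake period with compound, 37 °C; Buffer or medium: F12, 0.5% BSA, 25 mM HEPES; Doses: single compound concentration, delivered by pin transfer.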
SR-BI DiI inh: inhibitors of SR-BI mediated HDL lipid uptake, primary screen, ldlA[mSR-BI] cells, fluorescence, single point. Scavenger receptor class B member 1 (Mus musculus), Q61009. ldlA[mSR-BI] CHO cells, DiI-HDL uptake fluorescence, 3 h. inhibition, % at 12.5 µM. 320,000 tested, 0.96% active. AID 488896, 2010;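 active means mean replicate inhibition of at least 70% and a set share of replicates each scoring 70 or more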;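 further: 0% = median of neutral control wells and 100% = median of positive control wells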
UBC13 polyUb: UBC13 polyubiquitin chain formation inhibitors, primary screen, biochemical, TR-FRET, uHTS; Ubiquitin-conjugating enzyme E2 N (Homo sapiens), P61088; inhibition, % at 20 µM; 330,000 tested, 0.47% active; AID 485273, 2010; in the data active means inhibition above about 45%, passing the limit was not always enough
Neddyl conf: blockade of NEDD8 conjugation to cullin – biochemical, TR-FRET, single concentration, confirmation; shares compounds with Neddyl block; TR-FRET cullin neddylation biochemical assay; calls only at 25 µM; 1,800 tested, 13% active; AID 652217, 2013; in the data active means inhibition above about 40%;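 further: neddylation substrate is the cullin 1 ring ligase complex with SKP2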
Starred values were filed as active, the others as inactive; i = inactive; . = no result shown; + = active, no number. Sampled rows, rich in hits. Any-hit rate of the full collection: about 1.9%.

SMILES | Neddyl block | SR-BI DiI-HDL act | SR-BI DiI inh | UBC13 polyUb | Neddyl conf
CCc1ccc(S(=O)(=O)Nc2c(NC3CCCCC3)c3ccccc3oc2=O)cc1 | 43* | -14 | 14 | 17 | +
COc1ccc(CN2CCNC(=O)C2CC(=O)N(C)Cc2ccon2)c(F)c1 (stereo not given) | -5 | 10 | -10 | -11 | .
OC1CCN(c2c3c(nc4cc(-c5ccc(Cl)cc5)nn24)CCC3)CC1 | 40* | -66 | 66 | 5 | i
CC(=O)C1(C)C(=O)N(c2ccc(F)cc2)C(=O)N1c1ccc(F)cc1 (stereo not given) | -1 | -3 | 3 | . | .
O=C(Nc1ccc(F)cc1F)c1cc(-c2ccco2)nc2ccccc12 | 9 | . | . | 1 | .
Cc1ccc(-n2nc3c(=O)n(CCCC(=O)NCc4ccccc4Cl)nc(C)c3c2C)cc1 | 12 | -13 | 13 | 0 | .
CCOc1ccc(CCNC(=O)c2ccc(Cl)c(S(=O)(=O)N3CCOCC3)c2)cc1OCC | 2 | -73 | 73* | -1 | .
COC(=O)c1ccc(N2CCN(C)CC2)c(NC(=O)COc2cccc(C)c2)c1 | -2 | . | . | -3 | .
O=C(NCCO)c1ccc2c3n(nc2c1)-c1ccccc1CO3 | 35* | 2 | -2 | 8 | i
Nc1nc2n(n1)C(c1ccccc1)CC(c1ccc(F)cc1)N2 (stereo not given) | 9 | -8 | 8 | 0 | .
CCc1nc2ccccc2n1CC(=O)NC1CCS(=O)(=O)C1 (stereo not given) | -15 | -11 | 11 | 5 | .
Cc1nc2scc(C)n2c(=O)c1S(=O)(=O)NCC1CCN(Cc2ccc(Cl)cc2)CC1 | 45* | 0 | 0 | 9 | i
CSc1sc(-c2ccnc(SCCS(C)(=O)=O)n2)c(-c2ccccc2)c1C#N | 18 | -51 | 51 | 13 | .
C[C@H](CO)N1C[C@H](C)[C@@H](CN(C)C(=O)CN2CCOCC2)Oc2cc(Br)ccc2S1(=O)=O | 3 | . | . | . | .
CC(C)C[C@H]1CN([C@@H](Cc2ccccc2)CN2CCC[C@H]2CN2C(=O)C(=O)NC[C@@H]2Cc2ccccc2)C(=O)C(=O)N1CCc1ccccc1 | 3 | . | . | . | .
O=C(Cc1ccc(Cl)cc1)NNC(=S)NC(=O)c1cccs1 | 53* | 3 | -3 | -11 | i
CCOC(=O)N1CCN(S(=O)(=O)c2ccc(C(=O)NNc3nc4ccc(Cl)cc4s3)cc2)CC1 | 5 | -128 | 128* | -50 | .
C#CCOCCOCCOCCNc1nc(N2CCN(C(=O)CCCCCCCCCCNC(=O)[C@H]([C@@H](C)CC)n3cc(CCCCCN)nn3)CC2)nc(N2CCN(C(=O)CCCCCCCCCCNC(=O)[C@@H]([C@H](C)CC)n3cc(CCCCCN)nn3)CC2)n1 | . | . | . | 123* | .
NNC(=O)c1cc(C23CC4CC(CC(C4)C2)C3)nc2ccccc12 | -3 | -89 | 89* | 5 | .
CCOC(=O)c1[nH]c2ccc(OC)cc2c1NC(=O)c1ccccc1C(=O)O | 43* | -1 | 1 | 3 | i
Cc1nn(-c2ccccc2)c2[nH]c(=O)cc(C(F)F)c12 | 23 | 18 | -18 | 1 | .
COc1cccc2cc(-c3cn4cccc(C)c4n3)c(=O)oc12 | 42* | -20 | 20 | -6 | i
CNC(=O)c1ccc(Nc2nnc(-c3ccc(C)c(S(=O)(=O)NCC4CCCO4)c3)c3ccccc23)cc1 (stereo not given) | 40* | -26 | 26 | 1 | i
CCOc1ccc(NC(=O)COC(=O)c2ccc3ncsc3c2)cc1OCC | 65* | -6 | 6 | 4 | i
Cn1c(NC(=O)c2cccc(Cn3cc(Cl)cn3)c2)nc2ccccc21 | -141 | -51 | 51 | 12 | .
SMILES | Neddyl block | SR-BI DiI-HDL act | SR-BI DiI inh | UBC13 polyUb | Neddyl conf
COc1cc(N/N=C(\C)c2ccc(N)cc2)nc(-c2ccccc2)n1 | 30 | -79 | 79* | 10 | .
Cc1ccc(S(=O)(=O)N(C)C)cc1NC(=O)CCNC(=O)c1ccco1 | 4 | -9 | 9 | -1 | .
O=C(N/N=C/c1ccncc1)c1cc2c(ccc3ccccc32)o1 | 25 | -35 | 35 | 9 | .
COc1ccc(C)cc1NC(=O)c1nn(-c2ccccc2)cc1OC | 49* | -68 | 68 | -6 | i
COc1ccc(-c2ccc(C(=O)NCc3ccc(C(F)(F)F)cc3)c3occc23)c(C)c1 | 40* | . | . | . | i
Cc1ccc(S(=O)(=O)N2C(=O)/C(=C3\SC(=S)NC3=O)c3ccccc32)cc1 | . | . | . | -52 | .
O=c1c(Cl)c(N/N=C/c2ccc(Cl)cc2)cnn1-c1ccccc1 | 42* | -12 | 12 | 10 | i
Cc1cc(F)ccc1S(=O)(=O)Nc1ccccc1C(=O)NCc1ccccn1 | 45* | -3 | 3 | 9 | i
S=c1[nH]c2nc(Cl)c(Cl)nc2[nH]1 | 41* | . | . | . | +
O=C(O)C(=O)/C(=C\c1cccc(Cl)c1)c1ccc2ccccc2n1 | . | 8 | -8 | 11 | .
COc1cc2c(cc1NC(=O)CCCCCN1C(=O)CCC1=O)oc1ccccc12 | -7 | -85 | 85* | -5 | .
C=CCNC(=O)/C(C#N)=C/c1c(N2CCCCCC2)nc2ccccn2c1=O | 48* | . | . | -2 | i
Cc1cc(Cl)ccc1NC(=O)C(=O)N/N=C/c1ccc2c(c1)OCO2 | 43* | 14 | -14 | 1 | i
COc1ccc(CCNC(=O)C2(C)CCC(=O)N2Cc2ccc(F)cc2Cl)cc1OC (stereo not given) | 52* | -59 | 59 | 3 | i
CCn1c(=N)c(S(=O)(=O)c2ccc(C)cc2)cc2c(=O)n3ccccc3nc21 | . | . | . | 0 | .
O=C(COC(=O)c1cc(-c2ccccc2)nc2ccccc12)NC1CC1 | -1 | -23 | 23 | 6 | .
CCOCCCn1c(C)nc2c(c1=O)c1nc3ccccc3nc1n2CCC1=CCCCC1 | 45* | -10 | 10 | 32 | i
N#C/C(=C/c1cn(-c2ccccc2)nc1-c1cccc(S(=O)(=O)N2CCOCC2)c1)C(=O)NCc1ccco1 | 41* | -18 | 18 | -5 | i
CCOC(=O)c1c(NC(=O)COC(=O)c2nccnc2N)sc(C(=O)N(C)C)c1C | 45* | 1 | -1 | 8 | i
S=C(NCCc1ccccc1)N/N=C/c1cccc(Cl)c1Cl | -4 | 12 | -12 | -17 | .
CC[C@]12CCCN3CCc4c(n(c5ccccc45)[C@](O)(C(=O)OC)C1)[C@@H]32 | 43* | 10 | -10 | 5 | i
COc1ccccc1N1CCN(C(=O)c2cc3c(=O)n4cccc(C)c4nc3s2)CC1 | 49* | -21 | 21 | 3 | +
CCc1cc(=O)oc2c(C)c(OCC(=O)NCC3CCC(C(=O)O)CC3)ccc12 (stereo not given) | 31 | -13 | 13 | -8 | .
Brc1ccc(-c2ccc(/C=N/Nc3nc(N4CCOCC4)nc(N4CCOCC4)n3)o2)cc1 | 46* | -49 | 49 | 13 | i
COCCNC(=O)C1(C)CCCN(C(=O)c2cccc(C(F)(F)F)c2)C1 (stereo not given) | -4 | . | . | . | .
CCOC(=O)C1CCCN(c2nc3ccccc3nc2NS(=O)(=O)c2ccc(C)cc2)C1 (stereo not given) | 46* | 20 | -20 | -3 | +
CCOC(=O)c1sc2nccc(N(C)C)c2c1N=CNOCc1ccccc1 | 41* | -37 | 37 | 15 | i
